# Test system: LOX IMVI
# Test: Growth inhibition of human LOX IMVI cells at 10 uM incubated for 48 hrs by sulforhodamine B assay relative to control
# Assay type: functional
# Details: read-out: GI
# In short: (§1)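 NCI-60 single-dose screen. Cells were grown in RPMI 1640 with 5% FBS and 2 mM L-glutamine and plated 24 h before drug addition. Compound was added at one concentration in DMSO-derived medium and incubated for 48 h at 37 °C in 5% CO2. Read-out was SRB protein stain at 515 nm. Result is percent growth versus the no-drug control and the time-zero cell count; values below 0 indicate lethality.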
row,Compound,inhibition of growth at 10 µM
1,COc1cc2nc(-c3cccs3)cc(OCCCN3CCC(O)CC3)c2cc1OC,20%

# Test system: SK-MEL-2
# Test: Growth inhibition of human SK-MEL-2 cells at 10 uM incubated for 48 hrs by sulforhodamine B assay relative to control
# Assay type: functional
# Details: read-out: GI
# In short: (§2)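 NCI one-dose screen. Cells grown in RPMI 1640 with 5% FBS and 2 mM L-glutamine, plated and incubated 24 h at 37 °C, 5% CO2. DMSO-dissolved drug added, then 48 h further incubation. Adherent cells fixed with cold TCA, suspension cells fixed after settling. Stained with 0.4% SRB, absorbance read at 515 nm. Reported as percent growth relative to no-drug control and time-zero cell number.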
row,Compound,inhibition of growth at 10 µM
1,COc1cc2nc(-c3cccs3)cc(OCCCN3CCC(O)CC3)c2cc1OC,20%

# Test system: EKVX
# Test: Growth inhibition of human EKVX cells at 10 uM incubated for 48 hrs by sulforhodamine B assay relative to control
# Assay type: functional
# Details: read-out: GI
# In short: as §1
row,Compound,inhibition of growth at 10 µM
1,COc1cc2nc(-c3cccs3)cc(OCCCN3CCC(O)CC3)c2cc1OC,20%

# Test system: SF-268
# Test: Growth inhibition of human SF-268 cells at 10 uM incubated for 48 hrs by sulforhodamine B assay relative to control
# Assay type: functional
# Details: read-out: GI
# In short: as §2
row,Compound,inhibition of growth at 10 µM
1,COc1cc2nc(-c3cccs3)cc(OCCCN3CCC(O)CC3)c2cc1OC,20%

# Test system: HL-60(TB)
# Test: Growth inhibition of human HL-60(TB) cells at 10 uM incubated for 48 hrs by sulforhodamine B assay relative to control
# Assay type: functional
# Details: read-out: GI
# In short: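 NCI-60 one-dose screen: same culture, 48 h drug exposure and SRB read-out. Reported as percent growth relative to no-drug control and to time-zero cell number; 0–100 means growth inhibition, below 0 means lethality.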
row,Compound,inhibition of growth at 10 µM
1,COc1cc2nc(-c3cccs3)cc(OCCCN3CCC(O)CC3)c2cc1OC,20%

# Test system: NCI/ADR-RES
# Test: Growth inhibition of human NCI/ADR-RES cells at 10 uM incubated for 48 hrs by sulforhodamine B assay relative to control
# Assay type: functional
# Details: read-out: GI
# In short: as §2
row,Compound,inhibition of growth at 10 µM
1,COc1cc2nc(-c3cccs3)cc(OCCCN3CCC(O)CC3)c2cc1OC,20%

# Test system: SF-539
# Test: Growth inhibition of human SF-539 cells at 10 uM incubated for 48 hrs by sulforhodamine B assay relative to control
# Assay type: functional
# Details: read-out: GI
# In short: as §2
row,Compound,inhibition of growth at 10 µM
1,COc1cc2nc(-c3cccs3)cc(OCCCN3CCC(O)CC3)c2cc1OC,20%

# Test system: BT-549
# Test: Growth inhibition of human BT-549 cells at 10 uM incubated for 48 hrs by sulforhodamine B assay relative to control
# Assay type: functional
# Details: read-out: GI
# In short: as §1
row,Compound,inhibition of growth at 10 µM
1,COc1cc2nc(-c3cccs3)cc(OCCCN3CCC(O)CC3)c2cc1OC,20%

# Test system: SK-MEL-28
# Test: Growth inhibition of human SK-MEL-28 cells at 10 uM incubated for 48 hrs by sulforhodamine B assay relative to control
# Assay type: functional
# Details: read-out: GI
# In short: as §2
row,Compound,inhibition of growth at 10 µM
1,COc1cc2nc(-c3cccs3)cc(OCCCN3CCC(O)CC3)c2cc1OC,20%

# Test system: Hs-578T
# Test: Growth inhibition of human HS-578T cells at 10 uM incubated for 48 hrs by sulforhodamine B assay relative to control
# Assay type: functional
# Details: read-out: GI
# In short: as §1
row,Compound,inhibition of growth at 10 µM
1,COc1cc2nc(-c3cccs3)cc(OCCCN3CCC(O)CC3)c2cc1OC,20%

# Test system: OVCAR-3
# Test: Growth inhibition of human OVCAR-3 cells at 10 uM incubated for 48 hrs by sulforhodamine B assay relative to control
# Assay type: functional
# Details: read-out: GI
# In short: as §2
row,Compound,inhibition of growth at 10 µM
1,COc1cc2nc(-c3cccs3)cc(OCCCN3CCC(O)CC3)c2cc1OC,20%

# Test system: HOP-92
# Test: Growth inhibition of human HOP-92 cells at 10 uM incubated for 48 hrs by sulforhodamine B assay relative to control
# Assay type: functional
# Details: read-out: GI
# In short: as §1
row,Compound,inhibition of growth at 10 µM
1,COc1cc2nc(-c3cccs3)cc(OCCCN3CCC(O)CC3)c2cc1OC,20%

# Test system: SNB-19
# Test: Growth inhibition of human SNB-19 cells at 10 uM incubated for 48 hrs by sulforhodamine B assay relative to control
# Assay type: functional
# Details: read-out: GI
# In short: as §2
row,Compound,inhibition of growth at 10 µM
1,COc1cc2nc(-c3cccs3)cc(OCCCN3CCC(O)CC3)c2cc1OC,20%

# Test system: MDA-MB-468
# Test: Growth inhibition of human MDA-MB-468 cells at 10 uM incubated for 48 hrs by sulforhodamine B assay relative to control
# Assay type: functional
# Details: read-out: GI
# In short: as §1
row,Compound,inhibition of growth at 10 µM
1,COc1cc2nc(-c3cccs3)cc(OCCCN3CCC(O)CC3)c2cc1OC,20%

# Test system: SNB-75
# Test: Growth inhibition of human SNB-75 cells at 10 uM incubated for 48 hrs by sulforhodamine B assay relative to control
# Assay type: functional
# Details: read-out: GI
# In short: as §2
row,Compound,inhibition of growth at 10 µM
1,COc1cc2nc(-c3cccs3)cc(OCCCN3CCC(O)CC3)c2cc1OC,20%

# Test system: K562
# Test: Growth inhibition of human K562 cells at 10 uM incubated for 48 hrs by sulforhodamine B assay relative to control
# Assay type: functional
# Details: read-out: GI
# In short: as §1
row,Compound,inhibition of growth at 10 µM
1,COc1cc2nc(-c3cccs3)cc(OCCCN3CCC(O)CC3)c2cc1OC,20%

# Test system: NCI-H322M
# Test: Growth inhibition of human NCI-H322M cells at 10 uM incubated for 48 hrs by sulforhodamine B assay relative to control
# Assay type: functional
# Details: read-out: GI
# In short: as §2
row,Compound,inhibition of growth at 10 µM
1,COc1cc2nc(-c3cccs3)cc(OCCCN3CCC(O)CC3)c2cc1OC,20%

# Test system: TK-10
# Test: Growth inhibition of human TK-10 cells at 10 uM incubated for 48 hrs by sulforhodamine B assay relative to control
# Assay type: functional
# Details: read-out: GI
# In short: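 NCI one-dose screen across a 59-line panel. Cells were grown in RPMI 1640 with 5% FBS and 2 mM L-glutamine, plated and pre-incubated 24 h, then exposed to drug for 48 h at 37 °C, 5% CO2. Adherent cells were fixed with cold TCA (10% final), stained with 0.4% SRB in 1% acetic acid and read at 515 nm. Result is percent growth relative to no-drug control and time-zero cell count.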
row,Compound,inhibition of growth at 10 µM
1,COc1cc2nc(-c3cccs3)cc(OCCCN3CCC(O)CC3)c2cc1OC,20%
